Source: the array DNA melting data of Ke et al. (doi:10.1101/2024.01.08.574731)

Legend:
[1] = melting temperature; fluorescence melt of hairpins on a sequencing array, two-state fit, raised by 9.35 °C to match UV melts; conditions: sodium 0.088 M
Method in brief: (§1)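 With Cy3 and quencher oligos annealed, library hairpins on a sequenced MiSeq flow cell were imaged for Cy3 fluorescence in 50 mM Na-HEPES pH 8.0, 25 mM NaCl, in 2.5 °C steps up to 60 °C. Melting temperature and folding enthalpy were derived from bootstrapped two-state fits of signals normalised to pre-quench Cy3 and to control constructs. Four replicates were combined by inverse variance, with fitted temperatures raised by 9.35 °C to match UV melts.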

[2] = folding enthalpy; higher = less favourable; fluorescence melt of hairpins on a sequencing array, two-state fit; conditions: sodium 0.088 M
Method in brief: as §1

Sequence | Tm [1] | folding enthalpy [2]
CGTAAACGGAAACGTACG (((..(((....)))))) | 34.8 °C | -23.5 kcal/mol
CGTAACGGAAACGTACG (((.(((....)))))) | 44.3 °C | -31 kcal/mol
CGTACCGGAAACGGGACG (((.(((....))).))) | 64.8 °C | -36.4 kcal/mol
CGTACGCGGAAACGCACG (((..(((....)))))) | 40.7 °C | -13.5 kcal/mol
CGTACGGAAACGTACACG ((((((....)))..))) | 39.9 °C | -11.5 kcal/mol
CGTACGGAAACGTCTACG ((((((....)))..))) | 30.7 °C | -14.7 kcal/mol
CGTACGGAAACGTGACG ((((((....))).))) | 41.1 °C | -25.9 kcal/mol
CGTACGGAAACGTGGACG ((((((....)))..))) | 35.2 °C | -15.1 kcal/mol
CGTACGGAAACGTTGACG ((((((....)))..))) | 36.3 °C | -16.5 kcal/mol
CGTAGACGGAAACGTACG (((..(((....)))))) | 36.9 °C | -16.7 kcal/mol
CGTAGCGGAAACGCAACG (((.(((....))).))) | 53 °C | -29.5 kcal/mol
CGTAGCGGAAACGCGACG (((.(((....))).))) | 59.1 °C | -31 kcal/mol
CGTAGGAAACTACG (((((....))))) | 48.2 °C | -21 kcal/mol
CGTATACGGAAACGTACG (((..(((....)))))) | 33 °C | -27.7 kcal/mol
CGTATCCGGAAACGGACG (((..(((....)))))) | 32.5 °C | -13.8 kcal/mol
CGTATCGGAAACGACACG (((.(((....))).))) | 42.6 °C | -31.2 kcal/mol
CGTATCGGAAACGAGACG (((.(((....))).))) | 53.3 °C | -35.2 kcal/mol
CGTCCGGAAACGGCGACG ((((((....)))..))) | 46.7 °C | -13.6 kcal/mol
CGTCCGGAAACGGGACG ((((((....))).))) | 55.8 °C | -30.4 kcal/mol
CGTCCGGAAACGGGGACG ((((((....)))..))) | 48.3 °C | -25 kcal/mol
CGTCCGGAAACGGTGACG ((((((....)))..))) | 41 °C | -21.9 kcal/mol
CGTCGCCGGAAACGGACG (((..(((....)))))) | 47.1 °C | -17.8 kcal/mol
CGTCTTCGGAAACGAACG (((..(((....)))))) | 29.8 °C | -11.3 kcal/mol

Sequence | Tm [1] | folding enthalpy [2]
CGTGAACGGAAACGTACG (((..(((....)))))) | 35.3 °C | -21.1 kcal/mol
CGTGACGGAAACGTAACG (((.(((....))).))) | 50.3 °C | -37.4 kcal/mol
CGTGACGGAAACGTGACG (((.(((....))).))) | 48.9 °C | -26.2 kcal/mol
CGTGATCGGAAACGAACG (((..(((....)))))) | 28.6 °C | -8.71 kcal/mol
CGTGCCCGGAAACGGACG (((..(((....)))))) | 32.9 °C | -14.8 kcal/mol
CGTGCGGAAACGCGAACG ((((((....)))..))) | 47.6 °C | -23.3 kcal/mol
CGTGCGGAAACGCTAACG ((((((....)))..))) | 43.5 °C | -20 kcal/mol
CGTGGCGGAAACGCAACG (((.(((....))).))) | 56.8 °C | -38.7 kcal/mol
CGTGTCGGAAACGAGACG (((.(((....))).))) | 51.7 °C | -36 kcal/mol
CGTTACGGAAACGTTACG (((.(((....))).))) | 48 °C | -26.9 kcal/mol
CGTTCGGAAACGAAACG ((((((....))).))) | 45.8 °C | -27.8 kcal/mol
CGTTCGGAAACGACGACG ((((((....)))..))) | 37.5 °C | -15.9 kcal/mol
CGTTCGGAAACGAGACG ((((((....))).))) | 39 °C | -24.1 kcal/mol
CGTTCGGAAACGAGTACG ((((((....)))..))) | 35.9 °C | -18.8 kcal/mol
CGTTGCGGAAACGCACG (((.(((....)))))) | 52.8 °C | -21.4 kcal/mol
CGTTGGAAACAACG (((((....))))) | 52.9 °C | -30.3 kcal/mol
CTAAGGAAACTTAG (((((....))))) | 29.8 °C | -10.7 kcal/mol
CTAATGAAAATTAG (((((....))))) | 26 °C | -7.43 kcal/mol
CTACTGAAAAGTAG (((((....))))) | 44.3 °C | -13.5 kcal/mol
CTAGTGAAAACTAG (((((....))))) | 42.4 °C | -15 kcal/mol
CTCACGAAAGTGAG (((((....))))) | 61 °C | -22.2 kcal/mol
CTCCGGAAACGGAG (((((....))))) | 55.1 °C | -24 kcal/mol
CTGAGGAAACTCAG (((((....))))) | 47.1 °C | -20.1 kcal/mol

Sequence | Tm [1] | folding enthalpy [2]
CTTATGAAAATAAG (((((....))))) | 25.1 °C | -11.4 kcal/mol
CTTCCGAAAGGAAG (((((....))))) | 55.8 °C | -21.3 kcal/mol
CTTGAGAAATCAAG (((((....))))) | 35.6 °C | -11.1 kcal/mol
GAAAAAGGAAACTTTTTC (((((((....))))))) | 46 °C | -39.7 kcal/mol
GAAAACACGAAAGTGTTC (((..(((....)))))) | 35.9 °C | -11.9 kcal/mol
GAAAACGAAAGTTGATTC ((((((....)))..))) | 33.6 °C | -17.8 kcal/mol
GAAAACGCGAAAGCGTTC (((..(((....)))))) | 41.1 °C | -8.84 kcal/mol
GAAAACGGAAACGTTCTC ((.((((....)))).)) | 30.4 °C | -12.7 kcal/mol
GAAAAGGGAAACTTTTTC (((((.(....).))))) | 29.6 °C | -11.5 kcal/mol
GAAAATCCGAAAGGATTC (((..(((....)))))) | 33.4 °C | -11.8 kcal/mol
GAAAATGGAAACATTTTC (((((((....))))))) | 51 °C | -44.6 kcal/mol
GAAACCCGAAAGGGCTTC (((.(((....))).))) | 46.4 °C | -24.9 kcal/mol
GAAACCCGAAAGGGGTTC (((.(((....))).))) | 59.2 °C | -29 kcal/mol
GAAACCGAAAGGTATTC ((((((....))).))) | 31.6 °C | -14.1 kcal/mol
GAAACCGAAAGGTCTTC ((((((....))).))) | 40.4 °C | -19.4 kcal/mol
GAAACCGAAAGGTGTTC ((((((....))).))) | 36.5 °C | -13 kcal/mol
GAAACCGGAAACGGTCTC ((.((((....)))).)) | 35.5 °C | -14.2 kcal/mol
GAAACGCGAAAGCGCTTC (((.(((....))).))) | 51.5 °C | -18.7 kcal/mol
GAAACGCGAAAGCGGTTC (((.(((....))).))) | 66.3 °C | -27.2 kcal/mol
GAAACGGAAACGTTTC ((((((....)))))) | 55.3 °C | -39.8 kcal/mol
GAAACGGGAAACCGCTTC (((.(((....))).))) | 40.4 °C | -24.2 kcal/mol
GAAACGGGAAACCGTCTC ((.((((....)))).)) | 32.9 °C | -13.5 kcal/mol
GAAACTGGAAACAGCTTC (((.(((....))).))) | 32.5 °C | -31.1 kcal/mol

Sequence | Tm [1] | folding enthalpy [2]
GAAACTGGAAACAGTTTC (((((((....))))))) | 56.9 °C | -51.5 kcal/mol
GAAAGCACGAAAGTGTTC (((..(((....)))))) | 24 °C | -9.28 kcal/mol
GAAAGCGAAAGCTACTTC ((((((....)))..))) | 35.9 °C | -14.6 kcal/mol
GAAAGCGAAAGCTCATTC ((((((....)))..))) | 23.9 °C | -8.68 kcal/mol
GAAAGCGAAAGCTGTTC ((((((....))).))) | 34.1 °C | -10.8 kcal/mol
GAAAGCGAAAGCTTTC ((((((....)))))) | 64.7 °C | -34.9 kcal/mol
GAAAGCGGAAACACTTTC (((((.(....).))))) | 36.2 °C | -29.8 kcal/mol
GAAAGGCGAAAGCCCTTC (((.(((....))).))) | 38.8 °C | -13 kcal/mol
GAAAGGGGAAACCCCTTC (((.(((....))).))) | 39.9 °C | -14.8 kcal/mol
GAAAGGGGAAACCCTTCC (.(((((....))))).) | 32.1 °C | -19.7 kcal/mol
GAAAGTGGAAACACTCTC ((.((((....)))).)) | 26.6 °C | -19.4 kcal/mol
GAAATAGGAAACTATTTC (((((((....))))))) | 46.4 °C | -44.1 kcal/mol
GAAATCGAAAGATTTC ((((((....)))))) | 55.9 °C | -32.5 kcal/mol
GAAATCGGAAACGATTCC (.(((((....))))).) | 37.1 °C | -16.6 kcal/mol
GAAATGCGAAAGCAATTC (((.(((....))).))) | 45.3 °C | -20 kcal/mol
GAAATTGAAAAATTTC ((((((....)))))) | 40.3 °C | -23.6 kcal/mol
GAAATTGGAAACAATTCC (.(((((....))))).) | 30.5 °C | -22.9 kcal/mol
GAACAAGGAAACTTGTTC (((((((....))))))) | 53 °C | -44.9 kcal/mol
GAACACGAAAGTGATTTC ((((((....)))..))) | 26.9 °C | -12.3 kcal/mol
GAACACGAAAGTGCTTTC ((((((....)))..))) | 27.8 °C | -13 kcal/mol
GAACACGAAAGTGGTTC ((((((....))).))) | 47.1 °C | -18.6 kcal/mol
GAACAGCCGAAAGGCTTC (((..(((....)))))) | 24.5 °C | -5.48 kcal/mol
GAACAGGGAAACCTGTCC (.(((((....))))).) | 35.1 °C | -16.1 kcal/mol
